We go through nine molecules from ChEMBL document CHEMBL4138308, “Simultaneous Targeting of RGD-Integrins and Dual Murine Double Minute Proteins in Glioblastoma Multiforme” (J Med Chem, 2018).

Molecules are shown by their SMILES. Active and inactive are the calls of the source. No cut-off for these calls is given here.

For one assay, the target named is Integrin alpha-5/beta-1 (Homo sapiens, UniProt P05556+P08648). In words: Inhibition of fibronectin binding to soluble alpha5beta1 integrin (unknown origin) after 1 hr by ELISA. The assay is classed as protein-complex assay. In general terms: In an ELISA, binding on a coated surface is turned into a signal by an enzyme label.
For another assay, the target named is T1, Protein Mdm4 (Homo sapiens, UniProt O15151).
T1 sequence (O15151 whole entry): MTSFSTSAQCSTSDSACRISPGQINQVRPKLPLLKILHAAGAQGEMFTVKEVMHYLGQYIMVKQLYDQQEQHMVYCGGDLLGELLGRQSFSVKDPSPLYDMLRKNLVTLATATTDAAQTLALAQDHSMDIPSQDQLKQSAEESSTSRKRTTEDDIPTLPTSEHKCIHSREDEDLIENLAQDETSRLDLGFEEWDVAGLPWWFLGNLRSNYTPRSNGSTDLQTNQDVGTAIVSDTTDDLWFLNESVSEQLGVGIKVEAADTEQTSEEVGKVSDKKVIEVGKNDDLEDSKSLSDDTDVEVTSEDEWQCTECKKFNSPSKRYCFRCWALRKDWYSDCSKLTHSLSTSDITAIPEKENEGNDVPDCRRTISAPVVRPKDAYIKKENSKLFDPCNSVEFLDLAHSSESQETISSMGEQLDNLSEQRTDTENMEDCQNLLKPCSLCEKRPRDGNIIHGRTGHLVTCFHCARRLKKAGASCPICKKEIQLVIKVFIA
In words: Displacement of p53 from MDM4 in human SHSY-5Y cells incubated for 10 mins by sandwich ELISA method. It counts as cell-based.

Assay [1] addresses E3 ubiquitin-protein ligase Mdm2 (Homo sapiens, UniProt Q00987). In words: Displacement of p53 from MDM2 in human U87MG cells incubated for 10 mins by sandwich ELISA method. The assay is classed as cell-based.
The target in a further assay is Integrin alpha-V/beta-3 (Homo sapiens, UniProt P05106+P06756). In words: Inhibition of vitronectin binding to human alphaVbeta3 integrin after 1 hr by ELISA. It counts as protein-complex assay. A digest of the protocol:
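Plates coated overnight at 4 °C with vitronectin 1.0 μg/mL in carbonate buffer pH 9.6, blocked 1 h with TSB (Ca2+, Mg2+, Mn2+, 1% BSA). Soluble human αvβ3 (final 1.0 μg/mL) with inhibitor (final 0.128–400 nM) 1 h at room temperature; detection by anti-CD51/61 then peroxidase secondary, absorbance 405 nm. Duplicates; IC50 from curve inflection point; internal standard per plate.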

In assay [2] the target is T2, Protein Mdm4 (Homo sapiens) (UniProt O15151).
T2 sequence (whole entry): T1 sequence (O15151 whole entry)
In words: Inhibition of MDM4 in human U87MG cells assessed as increase in PUMA mRNA expression at 100 nM after 24 hrs in presence of alphaVbeta3 inhibitor cilengitide by RT-PCR method. The assay is classed as cell-based. A digest of the protocol: (§1)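 U87MG cells exposed to agents at 100 nM, alone or combined, for 8 or 24 h; total RNA extracted, cDNA made from 500 ng RNA, MDM2, PUMA and p21 transcripts quantified by real-time PCR. Data as % of DMSO control, mean ± SEM, N = 3.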

Assay [3] has as its target T2, Protein Mdm4 (Homo sapiens). In words: Inhibition of MDM4 in human U87MG cells assessed as increase in p21 mRNA expression at 100 nM after 24 hrs by RT-PCR method. It counts as cell-based. A digest of the protocol:
as §1

The test system of assay [4] is U-87 MG. The assay is described as follows: Antiproliferative activity against human U87MG cells at 100 nM after 72 hrs by MTS assay. It counts as functional, cell-based. The note with it: U-87MG ATCC. A digest of the protocol: (§2)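 Cells seeded ~5000 cells/cm2, after 24 h medium replaced with compound in DMSO (DMSO 1% v/v in controls), alone or in combination at 100 nM each, or concentration series (U87MG 1–100 nM). 72 h exposure; proliferation read by MTS, expressed as % of DMSO control (mean ± SEM, N = 3); IC50 from sigmoid dose–response fit.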

The next assay deals with MDM4 (Homo sapiens) (UniProt O15151). In words: Inhibition of MDM4 in human U87MG cells assessed as increase in PUMA mRNA expression at 100 nM after 24 hrs in presence of MDM2 inhibitor nutlin-3 and alphaVbeta3 inhibitor cilengitide by RT-PCR method.
The target of assay [5] is T2, Protein Mdm4 (Homo sapiens). The assay is described as follows: Inhibition of MDM4 in human U87MG cells assessed as increase in MDM2 mRNA expression at 100 nM after 8 hrs in presence of MDM2 inhibitor nutlin-3 by RT-PCR method. It counts as cell-based. A digest of the protocol: as §1
For assay [6], the system named is U-87 MG. The assay is described as follows: Anti-invasive activity in human U87MG cells at 10 uM after 24 hrs in presence of MDM2 inhibitor nutlin-3 and alphaVbeta3 inhibitor cilengitide by transwell assay. The assay is classed as functional, cell-based. Particulars: U-87MG ATCC. A digest of the protocol:
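U87MG cells suspended in serum-free medium (60,000 cells), treated at 10 μM (each agent at 10 μM when combined), placed in upper chamber of Matrigel-coated (0.32 mg/mL) transwell; lower chamber RPMI with 10% FBS. Invasion 24 h at 37 °C; cells on lower membrane surface fixed with p-formaldehyde, crystal violet stained, counted in five random fields per filter. Mean ± SEM vs DMSO control.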

Assay [7] deals with T2, Protein Mdm4 (Homo sapiens). In words: Inhibition of MDM4 in human U87MG cells assessed as increase in MDM2 mRNA expression at 100 nM after 8 hrs in presence of MDM2 inhibitor nutlin-3 and alphaVbeta3 inhibitor cilengitide by RT-PCR method. It counts as cell-based. A digest of the protocol: as §1
Assay [8] has the same target. The assay is described as follows: Inhibition of MDM4 in human U87MG cells assessed as increase in p53 accumulation at 100 nM after 24 hrs in presence of MDM2 inhibitor nutlin-3 and alphaVbeta3 inhibitor cilengitide by Western blot method. The assay is classed as cell-based. A digest of the protocol: (§3)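 U87MG cells treated 24 h with agents at 100 nM, alone or combined; 40 μg lysate protein resolved by SDS-PAGE, immunoblotted for p53 with GAPDH loading control; bands quantified by densitometry as % of DMSO control (mean ± SEM, N = 3).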

The target is the same in assay [9]. The assay is described as follows: Inhibition of MDM4 in human U87MG cells assessed as increase in p53 accumulation at 100 nM after 24 hrs in presence of MDM2 inhibitor nutlin-3 by Western blot method. It counts as cell-based. A digest of the protocol:
as §3
In general terms: In western blotting, separated proteins are transferred to a membrane and probed.

Assay [10] has the same target. In words: Inhibition of MDM4 in human U87MG cells assessed as increase in PUMA mRNA expression at 100 nM after 24 hrs by RT-PCR method. It counts as cell-based. A digest of the protocol: as §1
The target is the same in assay [11]. In words: Inhibition of MDM4 in human U87MG cells assessed as increase in PUMA mRNA expression at 100 nM after 24 hrs in presence of MDM2 inhibitor nutlin-3 by RT-PCR method. It counts as cell-based. A digest of the protocol: as §1
Assay [12] deals with U-87 MG. In words: Antiproliferative activity against human U87MG cells at 100 nM after 72 hrs in presence of alphaVbeta3 inhibitor cilengitide and MDM2 inhibitor nutlin-3 by MTS assay. The assay is classed as functional, cell-based. The note with it: U-87MG ATCC. A digest of the protocol:
as §2
For orientation: Tetrazolium assays rely on reduction of a dye to a coloured formazan, in cell work by metabolically active cells.

Integrin alpha-V/beta-3, sequence (P05106 27-788 limits assumed): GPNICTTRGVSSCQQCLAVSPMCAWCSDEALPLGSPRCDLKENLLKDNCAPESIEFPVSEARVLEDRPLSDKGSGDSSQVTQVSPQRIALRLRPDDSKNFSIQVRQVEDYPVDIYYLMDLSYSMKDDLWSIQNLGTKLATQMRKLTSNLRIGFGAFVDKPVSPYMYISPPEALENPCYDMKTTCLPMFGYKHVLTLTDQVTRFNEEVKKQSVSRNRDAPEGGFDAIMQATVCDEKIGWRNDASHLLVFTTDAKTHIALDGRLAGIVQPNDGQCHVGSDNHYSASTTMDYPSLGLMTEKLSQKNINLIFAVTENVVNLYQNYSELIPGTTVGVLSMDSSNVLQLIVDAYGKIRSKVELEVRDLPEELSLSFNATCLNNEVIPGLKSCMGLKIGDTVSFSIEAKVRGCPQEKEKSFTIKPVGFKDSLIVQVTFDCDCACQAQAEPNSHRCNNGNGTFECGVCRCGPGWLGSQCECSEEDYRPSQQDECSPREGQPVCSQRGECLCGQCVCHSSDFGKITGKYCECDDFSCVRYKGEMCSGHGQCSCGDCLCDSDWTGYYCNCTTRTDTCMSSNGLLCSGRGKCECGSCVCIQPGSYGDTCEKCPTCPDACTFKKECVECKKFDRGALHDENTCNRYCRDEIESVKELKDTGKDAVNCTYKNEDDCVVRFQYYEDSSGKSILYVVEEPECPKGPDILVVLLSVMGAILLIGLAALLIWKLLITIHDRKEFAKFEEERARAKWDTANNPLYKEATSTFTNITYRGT
Integrin alpha-V/beta-3, sequence (P06756 31-889 limits assumed): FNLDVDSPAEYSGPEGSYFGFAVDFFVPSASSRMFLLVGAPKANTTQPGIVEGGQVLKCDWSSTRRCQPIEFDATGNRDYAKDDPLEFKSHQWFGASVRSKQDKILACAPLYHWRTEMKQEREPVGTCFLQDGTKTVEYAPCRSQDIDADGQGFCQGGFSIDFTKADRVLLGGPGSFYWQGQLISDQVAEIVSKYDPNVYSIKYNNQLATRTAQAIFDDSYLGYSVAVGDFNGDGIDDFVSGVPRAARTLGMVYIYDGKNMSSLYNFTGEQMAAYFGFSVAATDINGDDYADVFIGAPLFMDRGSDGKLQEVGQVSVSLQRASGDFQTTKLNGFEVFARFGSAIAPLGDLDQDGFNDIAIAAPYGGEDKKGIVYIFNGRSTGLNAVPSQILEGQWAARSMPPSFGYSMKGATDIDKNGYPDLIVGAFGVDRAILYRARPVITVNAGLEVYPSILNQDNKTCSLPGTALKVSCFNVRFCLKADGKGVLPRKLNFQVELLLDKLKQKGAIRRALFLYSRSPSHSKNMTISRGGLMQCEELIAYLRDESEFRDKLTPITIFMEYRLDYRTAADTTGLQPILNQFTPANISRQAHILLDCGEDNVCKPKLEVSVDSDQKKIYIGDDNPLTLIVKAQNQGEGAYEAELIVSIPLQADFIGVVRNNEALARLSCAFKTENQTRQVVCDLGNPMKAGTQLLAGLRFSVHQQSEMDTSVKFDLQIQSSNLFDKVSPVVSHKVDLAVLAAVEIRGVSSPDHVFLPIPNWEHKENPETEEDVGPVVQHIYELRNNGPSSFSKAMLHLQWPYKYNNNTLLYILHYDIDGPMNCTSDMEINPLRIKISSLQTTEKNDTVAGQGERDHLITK
Integrin alpha-V/beta-3, sequence (P06756 891-1048 limits assumed): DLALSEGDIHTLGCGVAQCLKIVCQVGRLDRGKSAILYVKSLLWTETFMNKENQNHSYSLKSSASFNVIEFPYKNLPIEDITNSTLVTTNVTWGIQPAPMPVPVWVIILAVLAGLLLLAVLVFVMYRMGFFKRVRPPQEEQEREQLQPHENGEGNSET
Integrin alpha-5/beta-1, sequence (P05556 21-798 limits assumed): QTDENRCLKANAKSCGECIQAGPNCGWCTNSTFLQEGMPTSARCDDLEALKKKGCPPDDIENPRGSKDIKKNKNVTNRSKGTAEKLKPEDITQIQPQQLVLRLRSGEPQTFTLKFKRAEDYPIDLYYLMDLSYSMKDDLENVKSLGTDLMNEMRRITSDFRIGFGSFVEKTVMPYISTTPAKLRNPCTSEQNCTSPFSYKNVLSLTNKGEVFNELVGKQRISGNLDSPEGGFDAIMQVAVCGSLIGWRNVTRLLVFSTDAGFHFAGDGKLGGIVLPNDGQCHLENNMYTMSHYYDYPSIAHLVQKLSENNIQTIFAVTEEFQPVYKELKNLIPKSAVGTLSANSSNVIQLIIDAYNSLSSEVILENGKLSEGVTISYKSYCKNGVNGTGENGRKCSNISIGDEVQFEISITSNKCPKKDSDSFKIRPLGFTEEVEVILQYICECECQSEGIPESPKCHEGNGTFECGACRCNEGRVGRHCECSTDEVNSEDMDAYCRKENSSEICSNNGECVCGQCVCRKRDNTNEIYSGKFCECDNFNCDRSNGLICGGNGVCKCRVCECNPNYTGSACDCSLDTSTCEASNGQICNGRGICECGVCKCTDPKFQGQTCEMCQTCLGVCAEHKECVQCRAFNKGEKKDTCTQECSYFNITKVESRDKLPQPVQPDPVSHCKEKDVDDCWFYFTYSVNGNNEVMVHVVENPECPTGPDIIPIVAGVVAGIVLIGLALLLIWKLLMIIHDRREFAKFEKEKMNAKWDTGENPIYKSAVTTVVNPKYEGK
Integrin alpha-5/beta-1, sequence (P08648 42-894 limits assumed): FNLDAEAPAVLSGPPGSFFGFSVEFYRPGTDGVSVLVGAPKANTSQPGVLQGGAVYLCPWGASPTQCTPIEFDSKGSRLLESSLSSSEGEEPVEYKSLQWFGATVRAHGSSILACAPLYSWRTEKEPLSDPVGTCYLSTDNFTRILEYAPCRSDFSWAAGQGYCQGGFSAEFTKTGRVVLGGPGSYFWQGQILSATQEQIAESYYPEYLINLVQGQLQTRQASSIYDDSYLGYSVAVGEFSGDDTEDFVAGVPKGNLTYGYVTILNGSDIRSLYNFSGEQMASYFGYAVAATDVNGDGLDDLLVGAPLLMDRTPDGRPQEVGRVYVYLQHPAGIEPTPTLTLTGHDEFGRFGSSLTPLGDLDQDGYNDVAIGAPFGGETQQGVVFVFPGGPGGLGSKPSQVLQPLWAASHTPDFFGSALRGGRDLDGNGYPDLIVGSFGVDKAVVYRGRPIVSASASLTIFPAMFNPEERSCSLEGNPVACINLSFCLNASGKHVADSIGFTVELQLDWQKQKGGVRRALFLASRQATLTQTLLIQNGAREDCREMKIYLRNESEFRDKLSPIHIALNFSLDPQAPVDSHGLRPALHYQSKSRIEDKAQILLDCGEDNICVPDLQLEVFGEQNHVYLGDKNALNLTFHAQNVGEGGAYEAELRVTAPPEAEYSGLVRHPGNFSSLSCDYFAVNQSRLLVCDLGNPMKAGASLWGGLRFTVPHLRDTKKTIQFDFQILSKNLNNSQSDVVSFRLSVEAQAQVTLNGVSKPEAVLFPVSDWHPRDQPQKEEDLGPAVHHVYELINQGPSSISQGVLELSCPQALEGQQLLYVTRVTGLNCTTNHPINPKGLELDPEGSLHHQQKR
Integrin alpha-5/beta-1, sequence (P08648 895-1049 limits assumed): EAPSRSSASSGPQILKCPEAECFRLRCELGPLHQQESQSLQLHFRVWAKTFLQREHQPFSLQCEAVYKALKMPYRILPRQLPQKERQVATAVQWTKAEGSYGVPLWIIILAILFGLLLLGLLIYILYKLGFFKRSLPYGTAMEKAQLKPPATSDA
E3 ubiquitin-protein ligase Mdm2, sequence (Q00987 whole entry): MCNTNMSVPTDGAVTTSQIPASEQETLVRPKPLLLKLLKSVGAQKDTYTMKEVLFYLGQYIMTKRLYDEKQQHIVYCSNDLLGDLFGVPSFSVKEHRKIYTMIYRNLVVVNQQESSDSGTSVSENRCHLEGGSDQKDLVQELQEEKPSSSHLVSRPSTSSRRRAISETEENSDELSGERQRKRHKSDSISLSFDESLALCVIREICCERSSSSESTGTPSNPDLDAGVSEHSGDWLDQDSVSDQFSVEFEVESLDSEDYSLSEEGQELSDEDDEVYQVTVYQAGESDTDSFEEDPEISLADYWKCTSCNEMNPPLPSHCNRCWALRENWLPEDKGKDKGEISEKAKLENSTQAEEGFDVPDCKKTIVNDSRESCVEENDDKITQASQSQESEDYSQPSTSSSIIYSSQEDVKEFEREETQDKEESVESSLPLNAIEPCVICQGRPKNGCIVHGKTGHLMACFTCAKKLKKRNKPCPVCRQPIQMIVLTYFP

For orientation: IC50 means the concentration that inhibits the measured activity by half. Low readings indicate higher potency, high ones lower potency. With `N=C(N)Nc1cccc(C(=O)NCC(=O)N[C@@H](CC(=O)O)C(=O)Nc2ccccc2)c1`, the 50% inhibitory concentration (IC50) at Integrin alpha-5/beta-1 was 13 nM; at Protein Mdm4, above 1000 nM; in [1] it was above 1000 nM; on Integrin alpha-V/beta-3 it was 0.21 nM.
Consider `N=C(N)Nc1cccc(C(=O)NCC(=O)N[C@@H](CC(=O)O)C(=O)NCc2ccc(-c3ccccc3)cc2)c1`, for which the IC50 at Integrin alpha-5/beta-1 was 41 nM; at Protein Mdm4 it was above 1000 nM; at Integrin alpha-V/beta-3, 1.7 nM.
Consider `N=C(N)Nc1cccc(C(=O)NCC(=O)N[C@@H](CC(=O)O)C(=O)NCc2ccc(Cl)cc2)c1`, for which the figures for the half-inhibitory concentration (IC50) on Integrin alpha-5/beta-1 and on Integrin alpha-V/beta-3 were 48 nM and 1.3 nM, respectively.
As to `CCOc1cc(/C=C2\C(=O)N(c3ccccc3)N=C2C)cc(Cl)c1OCC(=O)OC`, the inhibition entry (in [2]; in [3]; at MDM4 (Homo sapiens); in [5]; in assay [7]; in [8]) was “Active” in each case. Besides, the inhibition result in assay [9], in [10] and in assay [11] was “Active” throughout. Besides, the result in the assay with U-87 MG [4] was inactive. Further, the outcome with U-87 MG [6] and in the assay with U-87 MG [12] was Active.
As to `N=C(N)Nc1cccc(C(=O)NCC(=O)N[C@@H](CC(=O)O)C(=O)NCCc2ccccc2)c1`, the IC50 at Integrin alpha-5/beta-1 stood at 28 nM; at Integrin alpha-V/beta-3, 2.8 nM.
`N=C(N)Nc1cccc(C(=O)NCC(=O)N[C@@H](CC(=O)O)C(=O)NCc2cccc(-c3ccccc3)c2)c1`: the IC50 on Integrin alpha-5/beta-1 was 18 nM; at Protein Mdm4, above 1000 nM; at Integrin alpha-V/beta-3 it was 1.2 nM.
As to `N=C(N)Nc1cccc(C(=O)NCC(=O)N[C@@H](CC(=O)O)C(=O)NCCc2c[nH]c3ccccc23)c1`, the concentration for half-maximal inhibition (IC50) is 36 nM at Integrin alpha-5/beta-1, above 1000 nM on Protein Mdm4 and 4 nM at Integrin alpha-V/beta-3.
Turning to `C[C@@H](NC(=O)[C@H](CC(=O)O)NC(=O)CNC(=O)c1cccc(NC(=N)N)c1)c1ccccc1`, the 50% inhibitory concentration (IC50) at Integrin alpha-5/beta-1 stood at 45 nM; at Integrin alpha-V/beta-3, 1.6 nM.
For the molecule `N=C(N)Nc1cccc(C(=O)NCC(=O)N[C@@H](CC(=O)O)C(=O)Nc2cccc3ccccc23)c1`, the half-maximal inhibitory concentration (IC50) on Integrin alpha-5/beta-1 was found to be 22 nM; at Integrin alpha-V/beta-3, 4.5 nM.
